From ChEMBL document CHEMBL3045286, “Citrus limonoids and their semisynthetic derivatives as antifeedant agents against Spodoptera frugiperda larvae. A structure-activity relationship study” (2002)

Test system: Spodoptera frugiperda
Assay: Antifeedant activity against larvae of Spodoptera frugiperda (fall armyworm) at 100 ppm measured every 30 min for 8 hr by binary choice assay relative to control
Format: functional
Outline: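 Final-stadium larvae aged […], reared on wheatgerm diet, starved 2 h, then held singly in Petri dishes with control and treatment glass-fiber disks (2.1 cm). All disks carried 100 µL of 0.05 M sucrose. Treatment disks received compound in acetone and control disks acetone alone; disks were dried and weighed before and after. Ten larvae per compound. Feeding index = [(C − T)/(C + T)]%, mean ± SEM, Wilcoxon matched-pairs test.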

Going from `CC1(C)OC(=O)CC[C@]2(C)[C@H]3CC[C@@]4(C)[C@@H](c5ccoc5)OC(=O)[C@H]5O[C@]54[C@]3(C)C(=O)C[C@@H]12` [1,2-DIDEHYDRO-OBACUNONE] to `CC1(C)OC(=O)C=C[C@]2(C)[C@H]3CC[C@@]4(C)[C@H](c5ccoc5)OC(=O)[C@H]5O[C@]54[C@]3(C)C(=O)C[C@@H]12` [OBACUNONE], the AFI rises from 53% to 68%.

Compared with `CC(=O)O[C@H]1CC(=O)OC(C)(C)[C@@H]2C[C@@H](O)[C@]3(C)[C@H](CC[C@@]4(C)[C@@H](c5ccoc5)OC(=O)[C@H]5O[C@@]534)[C@@]12C` [7-ALPHA-NOMILOL], `CC(=O)O[C@H]1CC(=O)OC(C)(C)[C@@H]2C[C@H](O)[C@]3(C)[C@H](CC[C@@]4(C)[C@@H](c5ccoc5)OC(=O)[C@H]5O[C@@]534)[C@@]12C` [7-BETA-NOMILOL] is lower in AFI: 46% for the first, 35% for the second.

First: CC1(C)OC(=O)C=C[C@]2(C)[C@H]3CC[C@@]4(C)[C@@H](c5ccoc5)OC(=O)[C@H]5O[C@]54[C@]3(C)[C@H](O)C[C@@H]12 [7-ALPHA-OBACUNOL]
Second: CC1(C)OC(=O)C=C[C@]2(C)[C@H]3CC[C@@]4(C)[C@@H](c5ccoc5)OC(=O)[C@H]5O[C@]54[C@]3(C)[C@@H](O)C[C@@H]12 [7-BETA-OBACUNOL]
The AFI of the first is higher: 53% for the first, 35% for the second.

First: CC(=O)O[C@@H]1C[C@H]2C(C)(C)OC(=O)C=C[C@]2(C)[C@H]2CC[C@@]3(C)[C@@H](c4ccoc4)OC(=O)[C@H]4O[C@]43[C@@]21C [7-ALPHA-OBACUNYL ACETATE]
Second: CC(=O)O[C@H]1C[C@H]2C(C)(C)OC(=O)C=C[C@]2(C)[C@H]2CC[C@@]3(C)[C@@H](c4ccoc4)OC(=O)[C@H]4O[C@]43[C@]12C [7-BETA-OBACUNYL ACETATE]
The AFI of the first is lower: 24% for the first, 26% for the second.

First: CC(=O)O[C@H]1CC(=O)OC(C)(C)[C@@H]2C[C@H](OC(C)=O)[C@]3(C)[C@H](CC[C@@]4(C)[C@@H](c5ccoc5)OC(=O)[C@H]5O[C@@]534)[C@@]12C [7-BETA-NOMILYL ACETATE]
Second: CC(=O)O/N=C1\C[C@H]2C(C)(C)OC(=O)C[C@H](OC(C)=O)[C@]2(C)[C@H]2CC[C@@]3(C)[C@@H](c4ccoc4)OC(=O)[C@H]4O[C@]43[C@]12C [NOMILIN-7-OXIME ACETATE]
The AFI of the first is higher: 46% for the first, 41% for the second.

Going from `CC(=O)O[C@H]1C[C@H]2C(C)(C)O[C@H]3CC(=O)OC[C@]32[C@H]2CC[C@@]3(C)[C@@H](c4ccoc4)OC(=O)[C@H]4O[C@]43[C@]12C` [EPI-LIMONYL ACETATE] to `CC(=O)O[C@@H]1C[C@H]2C(C)(C)O[C@H]3CC(=O)OC[C@]32[C@H]2CC[C@@]3(C)[C@@H](c4ccoc4)OC(=O)[C@H]4O[C@]43[C@@]21C` [LIMONYL ACETATE], the AFI rises from 26% to 45%.

First: CC1(C)O[C@H]2CC(=O)OC[C@]23[C@H]2CC[C@@]4(C)[C@@H]([C@H]5CCOC5)OC(=O)[C@H]5O[C@]54[C@]2(C)C(=O)C[C@@H]13 [EPI-PERHYDROLIMONIN]
Second: CC1(C)O[C@H]2CC(=O)OC[C@]23[C@H]2CC[C@@]4(C)[C@@H]([C@@H]5CCOC5)OC(=O)[C@H]5O[C@]54[C@]2(C)C(=O)C[C@@H]13 [PERHYDROLIMONIN]
The AFI of the first is higher: 45% for the first, 29% for the second.

Going from `CC1(C)O[C@H]2CC(=O)OC[C@]23[C@H]2CC[C@@]4(C)[C@@H](c5ccoc5)OC(=O)[C@H]5O[C@]54[C@]2(C)[C@@H](O)C[C@@H]13` [EPILIMONOL] to `CC1(C)O[C@H]2CC(=O)OC[C@]23[C@H]2CC[C@@]4(C)[C@@H](c5ccoc5)OC(=O)[C@H]5O[C@]54[C@]2(C)[C@H](O)C[C@@H]13` [LIMONOL], the AFI rises from 56% to 68%.

First: CO/N=C1\C[C@H]2C(C)(C)O[C@H]3CC(=O)OC[C@]32[C@H]2CC[C@@]3(C)[C@@H](c4ccoc4)OC(=O)[C@H]4O[C@]43[C@]12C [LIMONIN-7-METHOXIME]
Second: CC1(C)O[C@H]2CC(=O)OC[C@]23[C@H]2CC[C@@]4(C)[C@@H](c5ccoc5)OC(=O)[C@H]5O[C@]54[C@]2(C)/C(=N/O)C[C@@H]13 [LIMONIN-7-OXIME]
The AFI of the first is higher: 76% for the first, 68% for the second.

Going from `CC(=O)O/N=C1\C[C@H]2C(C)(C)O[C@H]3CC(=O)OC[C@]32[C@H]2CC[C@@]3(C)[C@@H](c4ccoc4)OC(=O)[C@H]4O[C@]43[C@]12C` [LIMONIN-7-OXIME ACETATE] to `CC1(C)O[C@H]2CC(=O)OC[C@]23[C@H]2CC[C@@]4(C)[C@H](c5ccoc5)OC(=O)[C@H]5O[C@]54[C@]2(C)C(=O)C[C@@H]13` [LIMONIN], the AFI rises from 45% to 87%.

First: CO/N=C1\C[C@H]2C(C)(C)OC(=O)C[C@H](OC(C)=O)[C@]2(C)[C@H]2CC[C@@]3(C)[C@@H](c4ccoc4)OC(=O)[C@H]4O[C@]43[C@]12C [NOMILIN-7-METHOXIME]
Second: CC(=O)O[C@H]1CC(=O)OC(C)(C)[C@@H]2C/C(=N\O)[C@]3(C)[C@H](CC[C@@]4(C)[C@@H](c5ccoc5)OC(=O)[C@H]5O[C@]543)[C@@]12C [NOMILIN-7-OXIME]
The AFI of the first is higher: 38% for the first, 35% for the second.

Going from `CC(=O)O[C@H]1CC(=O)OC(C)(C)[C@@H]2CC(=O)[C@]3(C)[C@H](CC[C@@]4(C)[C@@H](c5ccoc5)OC(=O)[C@H]5O[C@]543)[C@@]12C` [NOMILIN] to `CC(=O)O/N=C1\C[C@H]2C(C)(C)OC(=O)C=C[C@]2(C)[C@H]2CC[C@@]3(C)[C@@H](c4ccoc4)OC(=O)[C@H]4O[C@]43[C@]12C` [OBACUNONE-7-OXIME ACETATE], the AFI falls from 56% to 21%.

Going from `CO/N=C1\C[C@H]2C(C)(C)OC(=O)C=C[C@]2(C)[C@H]2CC[C@@]3(C)[C@@H](c4ccoc4)OC(=O)[C@H]4O[C@]43[C@]12C` [OBACUNONE-7-METHOXIME] to `CC1(C)OC(=O)C=C[C@]2(C)[C@H]3CC[C@@]4(C)[C@@H](c5ccoc5)OC(=O)[C@H]5O[C@]54[C@]3(C)/C(=N/O)C[C@@H]12` [OBACUNONE-7-OXIME], the AFI falls from 29% to 25%.
